According to ChEMBL document CHEMBL1955832, “Facile synthesis, characterization and pharmacological activities of 3,6-disubstituted 1,2,4-triazolo[3,4-b][1,3,4]thiadiazoles and 5,6-dihydro-3,6-disubstituted-1,2,4-triazolo[3,4-b][1,3,4]thiadiazoles” (2012):
In brackets after ≈: the same amount, converted by molar mass. Activity calls are given as the source filed them. The calls are words filed in the database; no cut-off is given here.

Columns and labels:
Aspergillus flavus [1] = test: Antifungal activity against Aspergillus flavus NCIM 524 at MIC after 3 to 4 days; assay type: functional
Escherichia coli [2] = test: Antibacterial activity against Escherichia coli ATTC 25922 after 16 to 18 hrs by serial dilution method; assay type: functional
Summary of the method: (§1)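 Serial drug dilutions in Mueller-Hinton broth adjusted to pH 5.0 with phosphate buffer, inoculated with standardized bacterial suspension, incubated 16–18 h at 37 °C; MIC taken as lowest concentration without conspicuous growth.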

Mus musculus [3] = test: Analgesic activity Wistar albino mouse assessed as tail withdrawal latency time at 100 mg/kg, po administered by intragastric tube after 60 mins (reference value: 1.363 +/- 0.1297 sec); assay type: functional
[4] = system: Radical scavenging activity; test: Antioxidant activity of the compound assessed as DPPH radical scavenging activity at 800 ug/ml after 20 mins; assay type: functional
Summary of the method: (§2)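 Compound dissolved in methylene dichloride at the stated concentration, mixed with 4 mL 0.1 mM methanolic DPPH, held 20 min at ambient temperature; absorbance read at 517 nm. Scavenging % = (A_DPPH − A_test)/A_DPPH × 100. Triplicate; ascorbic acid positive control.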

Klebsiella pneumoniae [5] = test: Antibacterial activity against recultured Klebsiella pneumoniae at MIC after 3 to 4 days by disc diffusion method; assay type: functional
Summary of the method: (§3)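 Agar well diffusion: seeded agar plates dried 1 h at 37 °C, wells punched and filled with test compound at MIC level in DMSO; DMSO solvent control. Plates in triplicate, kept at 37 °C for 3–4 days; zone of inhibition read.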

Mus musculus [6] = test: Analgesic activity Wistar albino mouse assessed as tail withdrawal latency time at 100 mg/kg, po administered by intragastric tube after 180 mins (reference value: 1.363 +/- 0.1297 sec); assay type: functional
Staphylococcus aureus [7] = test: Antibacterial activity against Staphylococcus aureus ATTC 25923 at MIC after 3 to 4 days by disc diffusion method; assay type: functional; summary of the method: as §3
[8] = system: Trichophyton mentagrophytes; test: Antifungal activity against recultured Trichophyton mentagrophytes by serial plate dilution method; assay type: functional
[9] = system: Trichophyton mentagrophytes; test: Antifungal activity against recultured Trichophyton mentagrophytes at MIC after 3 to 4 days; assay type: functional
[10] = system: Radical scavenging activity; test: Antioxidant activity of the compound assessed as DPPH radical scavenging activity at 400 ug/ml after 20 mins; assay type: functional; summary of the method: as §2
Klebsiella pneumoniae [11] = test: Antibacterial activity against recultured Klebsiella pneumoniae after 16 to 18 hrs by serial dilution method; assay type: functional; summary of the method: as §1
Pseudomonas aeruginosa [12] = test: Antibacterial activity against Pseudomonas aeruginosa ATTC 27853 after 16 to 18 hrs by serial dilution method; assay type: functional; summary of the method: as §1
Escherichia coli [13] = test: Antibacterial activity against Escherichia coli ATTC 25922 at MIC after 3 to 4 days by disc diffusion method; assay type: functional; summary of the method: as §3
[14] = system: Radical scavenging activity; test: Antioxidant activity of the compound assessed as DPPH radical scavenging activity at 200 ug/ml after 20 mins; assay type: functional; summary of the method: as §2
Aspergillus flavus [15] = test: Antifungal activity against Aspergillus flavus NCIM 524 by serial plate dilution method; assay type: functional
Rattus norvegicus = test: Antiinflammatory activity rat assessed as reduction of carrageenan-induced paw oedema at 100 mg/kg, po administered 30 mins before carrageenan challenge measured after 60 to 180 mins; assay type: functional, organism-based; set-up: dose 100 mg/kg
Summary of the method: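 Rats randomly assigned, 100 mg/kg orally as suspension in 1% carboxymethyl cellulose, 30 min before carrageenan injected into right hind paw. Paw thickness measured with vernier callipers at 60, 120 and 180 min. Diclofenac reference; mean ± SEM, n = 6, vs vehicle control.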

Aspergillus fumigatus [16] = test: Antifungal activity against Aspergillus fumigatus NCIM 902 by serial plate dilution method; assay type: functional
Aspergillus fumigatus [17] = test: Antifungal activity against Aspergillus fumigatus NCIM 902 at MIC after 3 to 4 days; assay type: functional
Talaromyces marneffei [18] = test: Antifungal activity against recultured Penicillium marneffei by serial plate dilution method; assay type: functional
Pseudomonas aeruginosa [19] = test: Antibacterial activity against Pseudomonas aeruginosa ATTC 27853 at MIC after 3 to 4 days by disc diffusion method; assay type: functional; summary of the method: as §3
Talaromyces marneffei [20] = test: Antifungal activity against recultured Penicillium marneffei at MIC after 3 to 4 days; assay type: functional
Mus musculus [21] = test: Analgesic activity Wistar albino mouse assessed as tail withdrawal latency time at 100 mg/kg, po administered by intragastric tube after 120 mins (reference value: 1.363 +/- 0.1297 sec); assay type: functional
Staphylococcus aureus [22] = test: Antibacterial activity against Staphylococcus aureus ATTC 25923 after 16 to 18 hrs by serial dilution method; assay type: functional; summary of the method: as §1

Structure (SMILES) | diameter of the inhibition zone (DIZ) (Aspergillus flavus [1]) [mm] | MIC (Escherichia coli [2]) [µM] | Time (Mus musculus [3]) [s] | inhibition [4] [%] | diameter of the inhibition zone (DIZ) (Klebsiella pneumoniae [5]) [mm] | Time (Mus musculus [6]) [s] | diameter of the inhibition zone (DIZ) (Staphylococcus aureus [7]) [mm] | MIC [8] [µM] | diameter of the inhibition zone (DIZ) [9] [mm] | inhibition [10] [%] | MIC (Klebsiella pneumoniae [11]) [µM] | MIC (Pseudomonas aeruginosa [12]) [µM] | diameter of the inhibition zone (DIZ) (Escherichia coli [13]) [mm] | inhibition [14] [%] | MIC (Aspergillus flavus [15]) [µM] | Activity (Rattus norvegicus) | MIC (Aspergillus fumigatus [16]) [µM] | diameter of the inhibition zone (DIZ) (Aspergillus fumigatus [17]) [mm] | MIC (Talaromyces marneffei [18]) [µM] | diameter of the inhibition zone (DIZ) (Pseudomonas aeruginosa [19]) [mm] | also measured
COc1ccc(Br)c(-c2nnc3sc(-c4ccc([N+](=O)[O-])cc4)nn23)c1 | 16 | 28.9 (≈ 12.5 µg/mL) | 3.375 | 71.9 | 11 | 2.663 | 11 | 14.5 (≈ 6.25 µg/mL) | 16 | 68.1 | 28.9 (≈ 12.5 µg/mL) | 28.9 (≈ 12.5 µg/mL) | 11 | 62.9 | 14.5 (≈ 6.25 µg/mL) | Active | 14.5 (≈ 6.25 µg/mL) | 16 | 14.5 (≈ 6.25 µg/mL) | 11 | diameter of the inhibition zone (DIZ) (Talaromyces marneffei [20]): 16 mm; Time (Mus musculus [21]): 3.263 s; MIC (Staphylococcus aureus [22]): 28.9 µM (≈ 12.5 µg/mL)
COc1ccc(Br)c(-c2nnc3n2NC(c2ccccc2Cl)S3)c1 (stereo unspecified) | 16 | 29.5 (≈ 12.5 µg/mL) | 3.6 | 62.7 | 11 | 2.938 | 16 | 29.5 (≈ 12.5 µg/mL) | 11 | 51.8 | 29.5 (≈ 12.5 µg/mL) | 29.5 (≈ 12.5 µg/mL) | 11 | 48 | 14.8 (≈ 6.25 µg/mL) | Active | 14.8 (≈ 6.25 µg/mL) | 16 | 29.5 (≈ 12.5 µg/mL) | 11 | diameter of the inhibition zone (DIZ) (Talaromyces marneffei [20]): 11 mm; Time (Mus musculus [21]): 3.25 s; MIC (Staphylococcus aureus [22]): 14.8 µM (≈ 6.25 µg/mL)
COc1ccc(Br)c(-c2nnc3sc(-c4cc([N+](=O)[O-])cc([N+](=O)[O-])c4)nn23)c1 | 16 | 13.1 (≈ 6.25 µg/mL) | 3.675 | 78 | 16 | 2.425 | 16 | 13.1 (≈ 6.25 µg/mL) | 16 | 68.4 | 13.1 (≈ 6.25 µg/mL) | 26.2 (≈ 12.5 µg/mL) | 16 | 58.5 | 13.1 (≈ 6.25 µg/mL) | Active | 13.1 (≈ 6.25 µg/mL) | 16 | 26.2 (≈ 12.5 µg/mL) | 11 | diameter of the inhibition zone (DIZ) (Talaromyces marneffei [20]): 11 mm; Time (Mus musculus [21]): 3.563 s; MIC (Staphylococcus aureus [22]): 13.1 µM (≈ 6.25 µg/mL)
COc1ccc(Br)c(-c2nnc3sc(-c4ccc(N)cc4)nn23)c1 | 11 | 31.1 (≈ 12.5 µg/mL) | 3.675 | 75.9 | 11 | 2.425 | 11 | 15.5 (≈ 6.25 µg/mL) | 16 | 68 | 31.1 (≈ 12.5 µg/mL) | 15.5 (≈ 6.25 µg/mL) | 11 | 60.3 | 31.1 (≈ 12.5 µg/mL) | Active | 31.1 (≈ 12.5 µg/mL) | 11 | 31.1 (≈ 12.5 µg/mL) | 16 | diameter of the inhibition zone (DIZ) (Talaromyces marneffei [20]): 11 mm; Time (Mus musculus [21]): 3.563 s; MIC (Staphylococcus aureus [22]): 31.1 µM (≈ 12.5 µg/mL)
COc1ccc(Br)c(-c2nnc3n2NC(c2ccc(Cl)cc2)S3)c1 (stereo unspecified) | 16 | 14.8 (≈ 6.25 µg/mL) | 3.675 | 63.4 | 16 | 2.425 | 11 | 16.1 (≈ 6.8 µg/mL) | 16 | 48.1 | 14.8 (≈ 6.25 µg/mL) | 14.8 (≈ 6.25 µg/mL) | 16 | 42.3 | 16.1 (≈ 6.8 µg/mL) | Active | 16.1 (≈ 6.8 µg/mL) | 16 | 16.1 (≈ 6.8 µg/mL) | 16 | diameter of the inhibition zone (DIZ) (Talaromyces marneffei [20]): 11 mm; Time (Mus musculus [21]): 3.563 s; MIC (Staphylococcus aureus [22]): 29.5 µM (≈ 12.5 µg/mL)
COc1ccc(C2Nn3c(nnc3-c3cc(OC)ccc3Br)S2)cc1 (stereo unspecified) | 11 | 29.8 (≈ 12.5 µg/mL) | 3.468 | 77.9 | 11 | 2.841 | 11 | 29.8 (≈ 12.5 µg/mL) | 11 | 65.9 | 29.8 (≈ 12.5 µg/mL) | 29.8 (≈ 12.5 µg/mL) | 11 | 40.6 | 29.8 (≈ 12.5 µg/mL) | Active | 14.9 (≈ 6.25 µg/mL) | 16 | 14.9 (≈ 6.25 µg/mL) | 11 | diameter of the inhibition zone (DIZ) (Talaromyces marneffei [20]): 16 mm; Time (Mus musculus [21]): 3.334 s; MIC (Staphylococcus aureus [22]): 29.8 µM (≈ 12.5 µg/mL)
COc1ccc(Br)c(-c2nnc3n2NC(c2cccc(Cl)c2)S3)c1 (stereo unspecified) | 11 | 29.5 (≈ 12.5 µg/mL) | 3.546 | 62.5 | 11 | 2.235 | 11 | 29.5 (≈ 12.5 µg/mL) | 11 | 44.7 | 29.5 (≈ 12.5 µg/mL) | 29.5 (≈ 12.5 µg/mL) | 11 | 35.9 | 29.5 (≈ 12.5 µg/mL) | Active | 29.5 (≈ 12.5 µg/mL) | 11 | 29.5 (≈ 12.5 µg/mL) | 11 | diameter of the inhibition zone (DIZ) (Talaromyces marneffei [20]): 11 mm; Time (Mus musculus [21]): 3.623 s; MIC (Staphylococcus aureus [22]): 29.5 µM (≈ 12.5 µg/mL)
